Where two headings read alike, the source gives them in different places.
Columns and labels:
[1] = tested on: mixture of tyrosine kinases extracted from HT-29 cell line; type: biochemical, human; details: 10 μM
[2] = target: purified Src kinase (Homo sapiens, UniProt P12931); assay: biochemical; details: for inhibition at 10 µM: read-out: Src kinase inhibition
[3] = tested on: HT-29 cells; assay: cells; details: Homo sapiens, HT-29, 72 h; for viability at 10 µM: read-out: viability drop compared to control cells
[4] = tested on: HCT-116 cells; assay: cells; details: Homo sapiens, HCT-116, 72 h; for viability at 10 µM: read-out: viability drop compared to control cells; for IC50: 72 h
[5] = tested on: LS-174T colorectal cancer cells; assay: cells; details: Homo sapiens, LS174T, 72 h, read-out: viability drop compared to control cells
[6] = tested on: HCT-116 cells; assay: Annexin V-FITC/PI apoptosis/necrosis assessment, HCT-116; type: cell-based, human; details: 10 μM, 48 h, versus control
Outline: (§1)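 Human colorectal cancer cells were exposed to 10 μM test compound for 48 h, then stained with annexin V-FITC/PI and analysed by flow cytometry to separate apoptotic from necrotic cells. Each population is expressed as a percentage of total events and compared with untreated control. Values are mean ± SD, n = 3.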

[7] = tested on: HCT-116 cells; details: 72 h; for viability drop compared to control cells: 100 μM
[8] = tested on: HCT-116 cells; assay: Cyto-ID autophagy assessment, HCT-116; type: cell-based, human; details: 10 μM, 48 h
[9] = tested on: HT-29 cells; assay: Annexin V-FITC/PI apoptosis/necrosis assessment, HT-29; type: cell-based, human; details: 10 μM, 48 h, versus control
Outline: as §1

[10] = tested on: HT-29 cells; assay: Cell cycle distribution by DNA cytometry, HT-29; type: cell-based, human; details: 10 μM, 48 h; for cell population in G2/M-phase: control 19.3 ± 1.6%; for cells in S-phase: control 27.3 ± 0.6%; for cell population in G0/G1-phase: control 53.4 ± 2.7%
[11] = tested on: HT-29 cells; details: 72 h; for viability drop compared to control cells: 100 μM
[12] = tested on: LS-174T colorectal cancer cells; details: 100 μM; 72 h
[13] = tested on: HT-29 cells; assay: Cyto-ID autophagy assessment, HT-29; type: cell-based, human; details: for inhibition at 10 µM: Homo sapiens, HT-29, 48 h, read-out: inhibition of autophagy
[14] = tested on: HCT-116 cells; assay: Cell cycle distribution by DNA cytometry, HCT-116; type: cell-based, human; details: 10 μM, 48 h

purified Src kinase, sequence (P12931 whole entry, looked up): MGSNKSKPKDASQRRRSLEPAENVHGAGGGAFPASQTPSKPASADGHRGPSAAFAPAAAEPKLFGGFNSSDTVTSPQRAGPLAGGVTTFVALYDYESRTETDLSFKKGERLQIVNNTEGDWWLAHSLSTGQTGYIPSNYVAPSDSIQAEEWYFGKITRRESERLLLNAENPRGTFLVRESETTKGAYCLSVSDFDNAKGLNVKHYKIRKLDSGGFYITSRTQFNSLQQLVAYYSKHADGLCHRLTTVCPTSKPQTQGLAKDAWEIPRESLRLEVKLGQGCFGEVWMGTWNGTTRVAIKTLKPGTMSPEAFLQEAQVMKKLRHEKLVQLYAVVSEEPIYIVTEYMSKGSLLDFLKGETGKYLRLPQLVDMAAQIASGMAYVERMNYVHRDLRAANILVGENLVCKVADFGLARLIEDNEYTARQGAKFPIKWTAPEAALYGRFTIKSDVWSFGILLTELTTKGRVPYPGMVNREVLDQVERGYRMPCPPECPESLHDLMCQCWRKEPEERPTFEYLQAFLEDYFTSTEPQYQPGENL

COc1cc(C)cc(-c2nc(Nc3cc(C(F)(F)F)cc(C(F)(F)F)c3)ncc2-c2ccnc(-c3ccc(N(C)C)cc3)c2)c1 [Compound 8g]
multi-kinase inhibitory effect [1]: 33.1 ± 0.4%
inhibition at 10 µM [2]: 28.5 ± 1.2%
viability at 10 µM [3]: > 50%
viability at 10 µM [4]: 30 to 45%
viability at 100 µM [5]: > 50%

Cc1cc(O)cc(-c2nc(Nc3cc(C(F)(F)F)cc(C(F)(F)F)c3)ncc2-c2ccnc(-c3cccnc3)c2)c1 [Compound 10b]
increase of apoptotic cell population [6]: 4.7 folds
increase of necrotic cell population [6]: 2.4 folds
IC50 [7]: 25.9 ± 1.3 µM
R (resistance fraction) [7]: <1%
autophagic signal higher than control cells [8]: 30%
Src kinase inhibitory activity in words (dose-response) [2]: completely inactive
IC50 [3]: 6.4 ± 0.5 µM
viability at 10 µM [3]: > 50%
IC50 [4]: > 25 µM
viability at 10 µM [4]: 30 to 45%
increase of apoptotic cell population [9]: 2.3 folds
cell population in G2/M-phase [10]: 25.1 ± 0.6%
cells in S-phase [10]: 23.0 ± 0.5%

COc1cc(C)cc(-c2nc(Nc3cc(C(F)(F)F)cc(C(F)(F)F)c3)ncc2-c2ccnc(-c3cccc(C(C)=O)c3)c2)c1 [Compound 8c]
viability at 10 µM [3]: 35 to 45%

CC(=O)c1ccc(-c2cc(-c3cnc(Nc4cc(C(F)(F)F)cc(C(F)(F)F)c4)nc3-c3cc(C)cc(O)c3)ccn2)cc1 [Compound 10d]
viability at 10 µM [3]: 35 to 45%
viability at 10 µM [5]: > 50%
viability at 100 µM [5]: > 50%

Cc1cc(O)cc(-c2nc(Nc3cc(C(F)(F)F)cc(C(F)(F)F)c3)ncc2-c2ccnc(-c3ccc(Oc4ccccc4)cc3)c2)c1 [Compound 10j]
multi-kinase inhibitory effect [1]: 30.2 ± 0.4%
viability at 10 µM [3]: 35 to 45%
viability at 10 µM [4]: 30 to 45%
viability at 10 µM [5]: > 50%
viability at 100 µM [5]: > 50%

Cc1cc(O)cc(-c2nc(Nc3cc(C(F)(F)F)cc(C(F)(F)F)c3)ncc2-c2ccnc(-c3ccc(N(C)C)cc3)c2)c1 [Compound 10g]
R (resistance fraction) [7]: 41.6 ± 3.2%
multi-kinase inhibitory effect [1]: 39 ± 0.4%
EC50 [2]: 3.7 ± 0.7 µM
inhibition at 10 µM [2]: 51.3 ± 9.8%
IC50 [3]: 24.2 ± 2.1 µM
IC50 [4]: 9.4 ± 0.9 µM
viability at 10 µM [4]: 30 to 45%
R (resistance fraction) [11]: 12.9 ± 3.9%
viability at 100 µM [5]: > 50%

Cc1cc(O)cc(-c2nc(Nc3cc(C(F)(F)F)cc(C(F)(F)F)c3)ncc2-c2ccnc(-c3ccc(N(c4ccccc4)c4ccccc4)cc3)c2)c1 [Compound 10h]
viability drop compared to control cells [12]: failed to show any considerable antiproliferative/cytotoxic effects
viability drop compared to control cells [7]: failed to show any considerable antiproliferative/cytotoxic effects
viability drop compared to control cells [11]: failed to show any considerable antiproliferative/cytotoxic effects

COc1cc(C)cc(-c2nc(Nc3cc(C(F)(F)F)cc(C(F)(F)F)c3)ncc2-c2ccnc(-c3ccc(N(c4ccccc4)c4ccccc4)cc3)c2)c1 [Compound 8h]
viability drop compared to control cells [12]: failed to show any considerable antiproliferative/cytotoxic effects
viability drop compared to control cells [7]: failed to show any considerable antiproliferative/cytotoxic effects
viability drop compared to control cells [11]: failed to show any considerable antiproliferative/cytotoxic effects

COc1cc(C)cc(-c2nc(Nc3cc(C(F)(F)F)cc(C(F)(F)F)c3)ncc2-c2ccnc(-c3ccc(C#N)cc3)c2)c1 [Compound 8f]
viability at 10 µM [3]: > 50%
viability at 10 µM [4]: > 50%
viability at 10 µM [5]: > 50%
viability at 100 µM [5]: > 50%

COc1cc(C)cc(-c2nc(Nc3cc(C(F)(F)F)cc(C(F)(F)F)c3)ncc2-c2ccnc(-c3ccccc3)c2)c1 [Compound 8a]
multi-kinase inhibitory effect [1]: 23 ± 0.4%
Src kinase selectivity index [2]: 2.4
inhibition at 10 µM [2]: 54 ± 0.6%

COc1cc(C)cc(-c2nc(Nc3cc(C(F)(F)F)cc(C(F)(F)F)c3)ncc2-c2ccnc(-c3ccc(Oc4ccccc4)cc3)c2)c1 [Compound 8j]
multi-kinase inhibitory effect [1]: 26 ± 0.5%
Src kinase selectivity index [2]: 2.1
inhibition at 10 µM [2]: 54.9 ± 1.6%

COc1cc(C)cc(-c2nc(Nc3cc(C(F)(F)F)cc(C(F)(F)F)c3)ncc2-c2ccnc(Cl)c2)c1 [Compound 7]
increase of necrotic cell population [6]: 3.4 folds
multi-kinase inhibitory effect [1]: 37.4 ± 3.7%
Src kinase inhibitory activity in words (dose-response) [2]: moderate inhibitory activity
inhibition at 10 µM [2]: 42.3 ± 10.3%
IC50 [3]: 9.4 ± 0.5 µM
viability at 10 µM [3]: > 50%
viability at 100 µM [5]: > 50%

CC(=O)c1cccc(-c2cc(-c3cnc(Nc4cc(C(F)(F)F)cc(C(F)(F)F)c4)nc3-c3cc(C)cc(O)c3)ccn2)c1 [Compound 10c]
viability at 10 µM [3]: 35 to 45%
viability at 10 µM [4]: 30 to 45%
viability at 10 µM [5]: > 50%
viability at 100 µM [5]: > 50%

Cc1cc(O)cc(-c2nc(Nc3cc(C(F)(F)F)cc(C(F)(F)F)c3)ncc2-c2ccnc(-c3ccc(C#N)cc3)c2)c1 [Compound 10f]
increase of apoptotic cell population [6]: 15.2 folds
increase of necrotic cell population [6]: 3.7 folds
autophagic signal higher than control cells [8]: 99%
multi-kinase inhibitory effect [1]: 23.9 ± 7.4%
Src kinase inhibitory activity in words (dose-response) [2]: completely inactive
IC50 [3]: 7.2 ± 1.1 µM
IC50 [4]: 9.2 ± 0.8 µM
viability at 10 µM [4]: 30 to 45%
increase of apoptotic cell population [9]: 1.7 folds

Cc1cc(O)cc(-c2nc(Nc3cc(C(F)(F)F)cc(C(F)(F)F)c3)ncc2-c2ccnc(-c3ccccc3)c2)c1 [Compound 10a]
increase of apoptotic cell population [6]: 7.5 folds
increase of necrotic cell population [6]: 4.0 folds
multi-kinase inhibitory effect [1]: 24.7 ± 4.6%
inhibition at 10 µM [13]: 24%
Src kinase inhibitory activity in words (dose-response) [2]: completely inactive
IC50 [3]: 9.9 ± 0.3 µM
viability at 10 µM [3]: > 50%
IC50 [4]: 10.3 ± 0.6 µM
viability at 10 µM [4]: 30 to 45%
cell population in G2/M-phase [10]: 24.8 ± 0.4%
cells in S-phase [10]: 29.8 ± 0.6%
cell population in G0/G1-phase [10]: 45.4 ± 0.6%

COc1cc(C)cc(-c2nc(Nc3cc(C(F)(F)F)cc(C(F)(F)F)c3)ncc2-c2ccnc(-c3cccnc3)c2)c1 [Compound 8b]
increase of apoptotic cell population [6]: 3.8 folds
increase of necrotic cell population [6]: 2.9 folds
IC50 [7]: 32.4 ± 2.8 µM
R (resistance fraction) [7]: 3.7 ± 0.9%
autophagic signal higher than control cells [8]: 54%
multi-kinase inhibitory effect [1]: 26.6 ± 2.4%
inhibition at 10 µM [13]: 21%
EC50 [2]: 1.3 ± 0.3 µM
Src kinase selectivity index [2]: 2.9
inhibition at 10 µM [2]: 77.8 ± 1.3%
IC50 [3]: 11.3 ± 0.5 µM
viability at 10 µM [3]: 35 to 45%
IC50 [4]: > 25 µM
viability at 10 µM [4]: 30 to 45%
cells in S-phase ([14]; control 36.4 ± 4.1%): 22.8 ± 2.3%
cells in G0/G1-phase ([14]; control 39.5 ± 4.6%): 50.2 ± 1.0%
increase of apoptotic cell population [9]: 2.5 folds
cells in S-phase [10]: 21.0 ± 0.9%
cell population in G0/G1-phase [10]: 58.8 ± 1.8%

CCN(CC)CCCC(C)Nc1ccnc2cc(Cl)ccc12 (stereo not drawn) [chloroquine, reference compound]
autophagic signal higher than control cells [8]: 65%
effect on autophagy in words ([13]; HT-29, 10 μM, 48 h, Cyto-ID): induced autophagy

— paper PMC9066187 (RSC Advances, 2019)
